# RGS4 pot: RGS4 potentiators or activators, primary screen, cell-based, HEK293 M3R inducible RGS4, calcium flux. carbachol calcium flux Fluo4; stronger effect = lower value. 310,000 compounds, 0.92% hits. AID 463111, 2010. B-score at 10 µM;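 active = B-score of the integrated calcium signal more than 4 SD below the library mean, with starting fluorescence not abnormally high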;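 also: negative B-score means reduced calcium response which marks RGS4 activation or potentiation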
#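 Also added: carbachol at ECmax as muscarinic agonist stimulus; Assay system: HEK293 cells with stable M3R and inducible RGS4; Timing: overnight RGS4 induction, 30 min dye load 37 °C, 20 min compound RT; Measured by: Fluo4-AM (2 µM) calcium-flux fluorescence, kinetic read.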
# MrgX1 antag: antagonists of human MrgX1 receptor, primary screen, HEK293 cells, Fluo-4 calcium flux. AID 588676, 2011. 310,000 compounds, 1.3% hits. B-score at 10 µM. Mas-related G-protein coupled receptor member X1 (Homo sapiens), Q96LB2. BAM8-22 antagonism; stronger effect = lower value;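 active = calcium-response B-score plate-corrected more than 3 library SD below zero, starting fluorescence within 5 deviations, no agonist response on first addition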;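 also: peak minus trough fluorescence over baseline after final BAM8-22 challenge near maximal dose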
# Target sequence (Q96LB2 whole entry, looked up): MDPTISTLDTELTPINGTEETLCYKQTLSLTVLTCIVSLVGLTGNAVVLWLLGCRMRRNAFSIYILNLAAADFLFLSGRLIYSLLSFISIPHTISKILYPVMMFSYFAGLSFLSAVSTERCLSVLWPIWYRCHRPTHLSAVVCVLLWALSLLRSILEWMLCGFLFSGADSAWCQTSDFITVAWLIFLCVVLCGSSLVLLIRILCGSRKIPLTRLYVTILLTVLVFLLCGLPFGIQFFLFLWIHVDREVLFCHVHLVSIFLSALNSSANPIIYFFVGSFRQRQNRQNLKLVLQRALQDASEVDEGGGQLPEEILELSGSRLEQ
# RGS4 block: RGS4 inhibitors, primary screen, cell-based, HEK293 M3R inducible RGS4, calcium flux; Fluo-4 calcium flux; stronger effect = higher value; triggered by carbachol at its EC20; B-score at 10 µM; 310,000 compounds, 0.45% hits;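 active = B-score, a plate-corrected calcium signal, over three deviations above library mean, with baseline fluorescence within five deviations of library mean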;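 also: RGS4 expression induced by doxycycline in cells with stable M3 receptor; B-score is computed from the integrated fluorescence ratio over baseline after carbachol; higher B-score means a larger calcium signal and so more RGS4 inhibition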
# MrgX1 PAM: positive allosteric modulators of MrgX1, primary screen, HEK293 cells, Fluo-4 calcium flux | Mas-related G-protein coupled receptor member X1 (Homo sapiens), Q96LB2 | FDSS; stronger effect = higher value | 310,000 compounds, 0.63% hits | AID 588675, 2011 | B-score at 10 µM;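 active = plate-corrected calcium response at least 3 library SD above typical, normal starting fluorescence, not activating the receptor alone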;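 also: compound read alongside a low EC10 to EC30 dose of BAM8-22 agonist; peak minus trough fluorescence over baseline measured at the second addition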
# MrgX1 ag: agonists of human MrgX1 receptor, primary screen, HEK293 cells, Fluo-4 calcium flux; Mas-related G-protein coupled receptor member X1 (Homo sapiens), Q96LB2; Fluo-4 calcium fluorescence, agonist mode; stronger effect = higher value; B-score at 10 µM; 310,000 compounds, 0.44% hits;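 active = calcium response B-score plate-corrected fluorescence ratio at least 3 library SD, with starting fluorescence B-score inside 5 SD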
#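 Material: MrgX1-expressing HEK293 cells / Dosing: compound as first of three additions / Incubation: overnight seeding, then 1 h dark dye loading / Signal: Fluo-4 NW calcium fluorescence / Evaluation: B-scored fluorescence response ratio / Benchmarks: positive and negative control wells on each plate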
# MrgX1 allo conf: MrgX1 positive allosteric modulators, duplicate retest, confirmation, HEK293 cells, Fluo-4 calcium flux; activation (ratio percentage), % at 10 µM; 1,200 compounds, 13% hits; AID 602413, 2012; Fluo-4 calcium fluorescence, FDSS; shares compounds with MrgX1 PAM;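 active = ratio at least 3 SD above the weak peptide control, stable starting fluorescence, no direct agonism earlier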;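 also: compound followed by low BAM8-22 agonist challenge near EC20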
# HEK293 Ca flux: nonspecific calcium signal in parental HEK293, confirmation, counter-screen for MrgX1 antagonist project, parental HEK293 cells, Fluo-4 calcium flux; shares compounds with MrgX1 antag; 4,000 compounds, 2% hits; Fluo-4 calcium fluorescence, FDSS; fluorescence ratio F(max-min)/F0 at 10 µM;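 active = duplicate-averaged calcium fluorescence ratio at least three times the standard deviation of buffer wells, a nonspecific response in parental cells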
# HEK293 Ca counter: calcium response in parental HEK293 cells, primary screen, counter-screen for MrgX1 allosteric activator project, cell-based, Fluo-4 calcium flux, duplicate | shares compounds with MrgX1 antag | Fluo-4 fluorescence ratio; stronger effect = higher value | fluorescence ratio F(max-min)/F0 at 10 µM | 4,000 compounds, 0.4% hits | AID 624114, 2012;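 active = calcium fluorescence ratio, averaged over duplicates, at least 3 SD of the buffer-well ratio, meaning a nonspecific response in receptor-free cells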;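 also: untransfected parental HEK293 lacking MrgX1 used as counterscreen for MrgX1 allosteric activators; fluorescence change taken during the second addition on a kinetic imager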
# HEK293 Ca cntr2: calcium response in parental HEK293 cells, primary screen, counter-screen for MrgX1 agonist project, cell-based, Fluo-4 calcium flux, duplicate, agonist mode; fluorescence ratio F(max-min)/F0 at 10 µM; shares compounds with MrgX1 antag; 4,000 compounds, 8.7% hits; Fluo-4 calcium fluorescence (FDSS); stronger effect = higher value;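 active = calcium fluorescence ratio at least three times the spread of buffer wells, meaning a non-specific response in parental cells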
# Starred values were filed as active, the others as inactive; i = inactive; x = not tested or not shown. Compounds with a hit are over-represented: about 3.5% of the library has one in this group of screens.
SMILES,RGS4 pot,MrgX1 antag,RGS4 block,MrgX1 PAM,MrgX1 ag,MrgX1 allo conf,HEK293 Ca flux,HEK293 Ca counter,HEK293 Ca cntr2
CCN1CCN(c2ccc(S(=O)(=O)N3CCOCC3)cc2NC(=O)/C=C/c2ccc([N+](=O)[O-])cc2)CC1,i,i,i,i,i,x,x,x,x
Cc1cc(/C=C2/NC(=O)NC2=O)c(C)n1-c1ccccn1,i,i,i,i,i,x,x,x,x
CC(NC(=O)C1CCN(S(=O)(=O)c2cccc3cccnc23)CC1)c1ccccc1 (configuration not stated),i,i,i,6.5*,i,i,i,i,i
Cc1ccc(N(CC(=O)Nc2ccc(Br)c(C)c2)S(=O)(=O)c2c(C)[nH]c(=O)[nH]c2=O)cc1,i,i,i,8.3*,i,i,i,i,i
O=C(CN(Cc1ccccc1Cl)C(=O)c1csnn1)NCc1ccccc1,i,i,i,i,i,x,x,x,x
Cc1cc(C)cc(NC(=S)N2CCC(NC(=O)C3CCCCC3)CC2)c1,i,i,i,8.6*,i,i,i,i,i
Nc1ccc(Cl)cc1C(=O)OCC(=O)NC1CCS(=O)(=O)C1 (configuration not stated),i,i,i,16*,i,i,i,i,i
Cc1nn(C)c(C)c1S(=O)(=O)NC1CCCC1,i,i,i,i,i,x,x,x,x
Cc1nc(S/C(=C/c2ccc(-c3ccc(C(=O)O)cc3)o2)C(=O)O)n[nH]1,i,i,i,i,i,x,x,x,x
Cc1ccccc1OCCC(=O)Nc1ccc(Cl)cc1F,i,i,i,i,i,x,x,x,x
CCOc1ccc2c(c1)/C(=C(\C(Cl)=C(Cl)Cl)[N+](=O)[O-])N2,i,i,i,i,i,x,x,x,x
CC1(C(=O)N/N=C/c2c(F)c(F)c(F)c(F)c2F)CC1(Cl)Cl (configuration not stated),i,i,i,20*,i,i,i,i,i
CC(C)c1ccc(-c2csc3ncnc(N4CCN(C)CC4)c23)cc1,i,i,i,7.3*,i,i,i,i,i
O=C(CSc1nnc(CNC(=O)c2ccccc2)o1)NCc1ccc2c(c1)OCO2,i,i,i,i,i,x,x,x,x
CCOc1ccc2nc(N3CCCC(C(=O)NCC4CCCO4)C3)sc2c1 (configuration not stated),i,i,i,6.6*,i,i,i,i,i
CCOC(=O)Cc1csc(NC(=O)c2ccc(Br)cc2)n1,i,i,i,12*,i,i,i,i,i
COc1cccc(-n2c(C)cc(/C=C3/C(=N)N4C(=NC3=O)SN=C4S(C)(=O)=O)c2C)c1,i,i,i,32*,i,2.0%*,i,i,i
CC(=O)N1CCSc2ccc(S(=O)(=O)NCCc3ccc(C)cc3)cc21,i,i,i,6.9*,i,i,i,i,i
Cn1ccs/c1=N\C(=O)Nc1cccc(Cl)c1,i,i,i,i,i,x,x,x,x
